In the M2OR odorant receptor database:

Assays:
Details in all cases: stereoisomer not certain
OR51D1 (Homo sapiens) = target: T1, OR51D1 (Homo sapiens) (UniProt Q8NGF3)
T1 sequence (whole entry): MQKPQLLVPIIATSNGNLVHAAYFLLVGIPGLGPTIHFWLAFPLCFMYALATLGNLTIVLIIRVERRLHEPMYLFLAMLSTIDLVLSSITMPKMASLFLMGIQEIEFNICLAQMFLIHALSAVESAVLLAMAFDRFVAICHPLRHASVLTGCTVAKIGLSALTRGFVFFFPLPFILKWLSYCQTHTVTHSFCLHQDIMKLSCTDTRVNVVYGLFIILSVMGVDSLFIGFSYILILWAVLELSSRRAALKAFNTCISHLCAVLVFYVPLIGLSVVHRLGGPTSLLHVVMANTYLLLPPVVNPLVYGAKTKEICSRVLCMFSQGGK
Outline: (§1)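 Assay methods differ from source to source, frequently being transient luciferase assays in mammalian cell lines. For each receptor–molecule pair, the label responsive (active) applies when the original authors judged the measured signal statistically different from baseline, and non-responsive (inactive) applies otherwise.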

OR51E2 (Homo sapiens) = target: T2, OR51E2 (Homo sapiens) (UniProt Q9H255)
T2 sequence (whole entry): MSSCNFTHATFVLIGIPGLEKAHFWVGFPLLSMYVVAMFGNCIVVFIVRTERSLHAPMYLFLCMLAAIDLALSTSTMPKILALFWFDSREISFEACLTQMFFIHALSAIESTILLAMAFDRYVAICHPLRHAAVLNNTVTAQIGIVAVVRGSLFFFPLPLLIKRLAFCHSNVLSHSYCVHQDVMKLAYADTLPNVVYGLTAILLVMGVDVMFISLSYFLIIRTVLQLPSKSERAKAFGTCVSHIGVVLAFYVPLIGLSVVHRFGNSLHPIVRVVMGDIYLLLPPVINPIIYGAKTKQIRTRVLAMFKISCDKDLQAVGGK
Outline: as §1

OR51F1 (Homo sapiens) = target: T3, OR51F1 (Homo sapiens) (UniProt A6NGY5)
T3 sequence (whole entry): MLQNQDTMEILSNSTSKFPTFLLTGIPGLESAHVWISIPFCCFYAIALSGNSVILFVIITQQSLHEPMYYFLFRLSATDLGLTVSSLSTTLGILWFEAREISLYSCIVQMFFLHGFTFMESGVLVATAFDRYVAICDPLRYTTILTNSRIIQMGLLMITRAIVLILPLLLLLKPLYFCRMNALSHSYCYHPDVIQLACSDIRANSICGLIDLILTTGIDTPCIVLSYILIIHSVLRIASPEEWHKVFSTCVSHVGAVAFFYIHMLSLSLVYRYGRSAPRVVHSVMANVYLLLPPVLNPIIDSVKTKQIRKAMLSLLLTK
Outline: as §1

OR51F2 (Homo sapiens) = target: T4, OR51F2 (Homo sapiens) (UniProt Q8NH61)
T4 sequence (whole entry): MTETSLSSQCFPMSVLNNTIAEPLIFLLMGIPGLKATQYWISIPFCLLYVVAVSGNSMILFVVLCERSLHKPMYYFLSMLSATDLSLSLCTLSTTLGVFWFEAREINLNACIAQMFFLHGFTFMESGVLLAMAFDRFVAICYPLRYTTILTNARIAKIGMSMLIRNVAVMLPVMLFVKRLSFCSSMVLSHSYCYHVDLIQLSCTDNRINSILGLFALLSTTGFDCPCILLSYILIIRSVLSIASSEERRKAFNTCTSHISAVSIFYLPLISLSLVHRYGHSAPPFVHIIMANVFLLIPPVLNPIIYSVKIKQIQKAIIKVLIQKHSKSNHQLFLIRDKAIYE
Outline: as §1

OR51G1 (Homo sapiens) = target: T5, OR51G1 (Homo sapiens) (UniProt Q8NGK1)
T5 sequence (whole entry): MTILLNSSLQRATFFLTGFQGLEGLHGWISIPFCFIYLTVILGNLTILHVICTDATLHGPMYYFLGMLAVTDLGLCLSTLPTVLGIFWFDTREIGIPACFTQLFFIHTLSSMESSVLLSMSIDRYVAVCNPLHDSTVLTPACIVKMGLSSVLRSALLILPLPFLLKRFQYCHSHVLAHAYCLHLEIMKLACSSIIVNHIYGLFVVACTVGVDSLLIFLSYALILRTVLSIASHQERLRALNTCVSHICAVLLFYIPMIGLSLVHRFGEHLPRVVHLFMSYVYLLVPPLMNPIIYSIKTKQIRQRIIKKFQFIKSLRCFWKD
Outline: as §1

OR51G2 (Homo sapiens) = target: T6, OR51G2 (Homo sapiens) (UniProt Q8NGK0)
T6 sequence (whole entry): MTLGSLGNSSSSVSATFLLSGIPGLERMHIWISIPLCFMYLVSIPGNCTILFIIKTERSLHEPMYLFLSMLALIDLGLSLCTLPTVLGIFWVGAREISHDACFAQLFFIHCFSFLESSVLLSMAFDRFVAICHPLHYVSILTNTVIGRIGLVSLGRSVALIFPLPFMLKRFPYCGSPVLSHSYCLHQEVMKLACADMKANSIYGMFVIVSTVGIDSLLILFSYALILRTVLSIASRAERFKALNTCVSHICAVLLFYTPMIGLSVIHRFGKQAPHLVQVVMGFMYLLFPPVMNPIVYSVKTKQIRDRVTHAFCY
Outline: as §1

OR51H1 (Homo sapiens) = OR51H1 (Homo sapiens) (UniProt Q8NH63)
Outline: as §1

OR51I1 (Homo sapiens) = target: T7, OR51I1 (Homo sapiens) (UniProt Q9H343)
T7 sequence (whole entry): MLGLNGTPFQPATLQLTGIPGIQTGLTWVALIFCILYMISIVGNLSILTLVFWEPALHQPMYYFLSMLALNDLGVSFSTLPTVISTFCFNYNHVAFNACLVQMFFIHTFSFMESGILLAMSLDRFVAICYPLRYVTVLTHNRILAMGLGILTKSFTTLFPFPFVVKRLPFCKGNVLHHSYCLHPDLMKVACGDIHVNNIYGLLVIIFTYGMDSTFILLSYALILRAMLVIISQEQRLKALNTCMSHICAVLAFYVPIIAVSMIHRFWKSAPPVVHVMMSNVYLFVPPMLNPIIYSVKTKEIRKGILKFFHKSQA
Outline: as §1

OR51I2 (Homo sapiens) = target: T8, OR51I2 (Homo sapiens) (UniProt Q9H344)
T8 sequence (whole entry): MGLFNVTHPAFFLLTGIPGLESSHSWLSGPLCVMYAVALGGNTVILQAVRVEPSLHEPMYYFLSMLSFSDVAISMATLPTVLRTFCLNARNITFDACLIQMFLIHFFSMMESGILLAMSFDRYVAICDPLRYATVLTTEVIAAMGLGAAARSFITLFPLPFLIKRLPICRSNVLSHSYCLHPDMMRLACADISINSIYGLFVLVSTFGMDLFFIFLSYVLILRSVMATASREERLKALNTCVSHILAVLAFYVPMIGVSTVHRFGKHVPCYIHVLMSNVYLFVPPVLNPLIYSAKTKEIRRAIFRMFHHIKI
Outline: as §1

OR51J1 (Homo sapiens) = target: T9, OR51J1 (Homo sapiens) (UniProt Q9H342)
T9 sequence (whole entry): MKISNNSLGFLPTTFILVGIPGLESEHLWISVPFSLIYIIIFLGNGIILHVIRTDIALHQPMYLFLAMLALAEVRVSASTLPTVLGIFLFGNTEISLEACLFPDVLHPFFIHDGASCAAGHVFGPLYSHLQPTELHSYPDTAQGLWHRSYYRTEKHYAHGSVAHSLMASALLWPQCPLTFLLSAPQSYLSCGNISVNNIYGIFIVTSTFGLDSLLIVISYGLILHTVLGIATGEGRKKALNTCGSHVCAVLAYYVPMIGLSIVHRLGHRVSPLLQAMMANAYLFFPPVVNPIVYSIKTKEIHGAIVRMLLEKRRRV
Outline: as §1

OR51L1 (Homo sapiens) = target: T10, OR51L1 (Homo sapiens) (UniProt Q8NGJ5)
T10 sequence (whole entry): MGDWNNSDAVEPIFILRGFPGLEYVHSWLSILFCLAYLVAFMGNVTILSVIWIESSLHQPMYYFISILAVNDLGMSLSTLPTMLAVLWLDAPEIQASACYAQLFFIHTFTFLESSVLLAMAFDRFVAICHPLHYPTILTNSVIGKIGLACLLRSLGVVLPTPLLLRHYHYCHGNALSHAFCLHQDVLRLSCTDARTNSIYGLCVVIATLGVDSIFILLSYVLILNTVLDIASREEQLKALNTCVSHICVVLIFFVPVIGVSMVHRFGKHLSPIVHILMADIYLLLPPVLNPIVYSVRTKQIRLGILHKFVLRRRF
Outline: as §1

OR51M1 (Homo sapiens) = target: T11, OR51M1 (Homo sapiens) (UniProt Q9H341)
T11 sequence (whole entry): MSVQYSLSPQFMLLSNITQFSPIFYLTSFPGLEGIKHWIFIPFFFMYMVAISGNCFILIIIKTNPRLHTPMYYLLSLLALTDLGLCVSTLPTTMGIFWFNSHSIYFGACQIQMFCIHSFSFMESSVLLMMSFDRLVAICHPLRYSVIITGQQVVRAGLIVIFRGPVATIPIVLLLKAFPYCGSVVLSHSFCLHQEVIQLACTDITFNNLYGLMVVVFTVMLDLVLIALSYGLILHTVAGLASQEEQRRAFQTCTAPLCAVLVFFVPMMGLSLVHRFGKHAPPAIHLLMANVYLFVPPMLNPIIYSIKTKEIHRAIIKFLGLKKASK
Outline: as §1

OR51Q1 (Homo sapiens) = target: T12, OR51Q1 (Homo sapiens) (UniProt Q8NH59)
T12 sequence (whole entry): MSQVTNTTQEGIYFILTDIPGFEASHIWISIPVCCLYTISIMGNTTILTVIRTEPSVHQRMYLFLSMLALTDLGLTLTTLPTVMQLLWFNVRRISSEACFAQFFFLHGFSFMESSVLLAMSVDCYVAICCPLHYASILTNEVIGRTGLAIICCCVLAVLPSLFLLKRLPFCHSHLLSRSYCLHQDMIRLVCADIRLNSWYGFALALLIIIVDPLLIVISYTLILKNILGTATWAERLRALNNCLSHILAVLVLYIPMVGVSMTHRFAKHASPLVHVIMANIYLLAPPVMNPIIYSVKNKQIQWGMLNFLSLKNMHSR
Outline: as §1

OR51S1 (Homo sapiens) = target: T13, OR51S1 (Homo sapiens) (UniProt Q8NGJ8)
T13 sequence (whole entry): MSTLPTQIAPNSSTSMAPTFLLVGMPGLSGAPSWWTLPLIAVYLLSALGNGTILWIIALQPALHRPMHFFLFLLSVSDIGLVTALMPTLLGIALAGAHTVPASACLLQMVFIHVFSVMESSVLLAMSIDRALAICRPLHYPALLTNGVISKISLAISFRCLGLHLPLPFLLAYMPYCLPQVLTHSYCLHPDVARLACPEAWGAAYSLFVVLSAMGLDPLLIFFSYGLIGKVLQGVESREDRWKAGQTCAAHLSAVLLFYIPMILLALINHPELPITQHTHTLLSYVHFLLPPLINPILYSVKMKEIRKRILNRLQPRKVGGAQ
Outline: as §1

OR51T1 (Homo sapiens) = target: T14, OR51T1 (Homo sapiens) (UniProt Q8NGJ9)
T14 sequence (whole entry): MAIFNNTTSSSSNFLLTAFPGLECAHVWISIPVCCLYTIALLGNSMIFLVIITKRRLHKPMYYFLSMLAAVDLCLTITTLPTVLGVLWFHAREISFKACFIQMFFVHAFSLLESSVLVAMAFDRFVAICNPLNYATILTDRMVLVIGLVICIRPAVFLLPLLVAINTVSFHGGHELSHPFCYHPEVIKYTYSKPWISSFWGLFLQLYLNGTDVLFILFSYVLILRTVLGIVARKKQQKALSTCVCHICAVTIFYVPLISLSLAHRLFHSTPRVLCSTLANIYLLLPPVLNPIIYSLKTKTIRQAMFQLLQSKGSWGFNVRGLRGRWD
Outline: as §1

OR51V1 (Homo sapiens) = target: T15, OR51V1 (Homo sapiens) (UniProt Q9H2C8)
T15 sequence (whole entry): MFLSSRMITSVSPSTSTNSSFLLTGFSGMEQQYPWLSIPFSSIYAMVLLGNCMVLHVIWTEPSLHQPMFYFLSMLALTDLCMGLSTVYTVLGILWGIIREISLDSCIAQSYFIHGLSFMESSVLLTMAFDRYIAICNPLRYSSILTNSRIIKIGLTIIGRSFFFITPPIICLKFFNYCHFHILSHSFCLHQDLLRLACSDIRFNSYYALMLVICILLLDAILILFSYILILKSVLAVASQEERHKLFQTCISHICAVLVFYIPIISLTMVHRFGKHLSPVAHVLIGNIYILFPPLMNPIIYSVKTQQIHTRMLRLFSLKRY
Outline: as §1

OR52A1 (Homo sapiens) = target: T16, OR52A1 (Homo sapiens) (UniProt Q9UKL2)
T16 sequence (whole entry): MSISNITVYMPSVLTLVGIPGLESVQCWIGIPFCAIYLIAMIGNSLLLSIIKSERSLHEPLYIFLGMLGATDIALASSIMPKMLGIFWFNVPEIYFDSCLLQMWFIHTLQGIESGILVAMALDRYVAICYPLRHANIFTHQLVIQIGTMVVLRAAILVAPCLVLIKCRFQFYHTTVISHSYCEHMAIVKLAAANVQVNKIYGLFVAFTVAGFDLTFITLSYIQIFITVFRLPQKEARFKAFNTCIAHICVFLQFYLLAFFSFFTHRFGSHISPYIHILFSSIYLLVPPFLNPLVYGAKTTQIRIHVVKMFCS
Outline: as §1

OR52A4P (Homo sapiens) = target: T17, OR52A4P (Homo sapiens) (UniProt A6NMU1)
T17 sequence (whole entry): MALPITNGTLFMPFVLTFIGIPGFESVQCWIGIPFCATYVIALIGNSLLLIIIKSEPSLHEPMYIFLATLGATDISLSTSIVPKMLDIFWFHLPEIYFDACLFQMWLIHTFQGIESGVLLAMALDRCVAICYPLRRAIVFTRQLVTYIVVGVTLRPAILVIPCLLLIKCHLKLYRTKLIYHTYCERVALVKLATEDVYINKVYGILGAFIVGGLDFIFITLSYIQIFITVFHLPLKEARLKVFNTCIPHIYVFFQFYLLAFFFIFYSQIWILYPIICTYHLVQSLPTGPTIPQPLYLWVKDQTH
Outline: as §1

Measured: odorant receptor agonist call

Chain of OR51H1 (Homo sapiens) (Q8NH63 whole entry): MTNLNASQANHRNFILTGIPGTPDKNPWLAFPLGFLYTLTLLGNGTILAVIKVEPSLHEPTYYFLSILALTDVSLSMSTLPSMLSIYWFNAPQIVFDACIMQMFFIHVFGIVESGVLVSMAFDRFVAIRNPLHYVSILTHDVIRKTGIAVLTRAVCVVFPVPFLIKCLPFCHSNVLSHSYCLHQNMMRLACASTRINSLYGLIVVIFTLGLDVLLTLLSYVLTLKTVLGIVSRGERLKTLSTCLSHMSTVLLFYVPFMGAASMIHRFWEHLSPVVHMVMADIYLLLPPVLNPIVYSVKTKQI

CC(=O)c1c(C)c([N+](=O)[O-])c(C(C)(C)C)c([N+](=O)[O-])c1C
inactive: all assays above
